Results from ChEMBL document CHEMBL4334481, “First Nondiscriminating Translocator Protein Ligands Produced from a Carbazole Scaffold” (J Med Chem, 2019).
Calls of active or inactive are those of the source. The rule behind the calls is not given here.

Legend:
Translocator protein [1] = target: T1, Translocator protein (Homo sapiens, UniProt P30536); test: Displacement of [3H]PK11195 from wild-type human TSPO expressed in HEK293 cell membranes after 90 mins by scintillation counting method
Homo sapiens [2] = species: Homo sapiens; test: Selectivity ratio of ki for human TSPO A147T mutant expressed in HEK293 cell membranes to ki for human TSPO expressed in HEK293 cell membranes; type: cell-based
Procedure, shortened: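 Membranes from stably transfected HEK293 cells (PBS/0.04% EDTA detachment, homogenised in Tris-HCl, washed by 48000 g spins), 20 µg protein/well for WT or 10 µg/well for A147T, incubated with 10 nM [3H]PK 11195 and competitor at log-spaced 3.1 nM–10 µM, 90 min, 4 °C.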

[3] = target: Translocator protein (Rattus norvegicus) (UniProt P16257); test: Binding affinity to TSPO in rat C6 glioma cells assessed as steroidogenic activity by measuring increase in pregnenolone level after 2 hrs by ELISA; type: cell-based
Procedure, shortened: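 C6 glioma cells plated at 1 x 10^5/well, after 24 h washed twice with ELISA buffer (HEPES-NaOH pH 7.4, 0.1% BSA, glucose, salts), then ligand 100 µM for 2 h in buffer containing trilostane 25 µM and SU10603 10 µM; vehicle 0.1% DMSO. Buffer collected, spun 1500 g, pregnenolone quantified by ELISA; n ≥ 3; one-way ANOVA with Dunnett's test.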

Translocator protein [4] = target: T1, Translocator protein; test: Displacement of [3H]PK11195 from human TSPO A147T mutant expressed in HEK293 cells after 90 mins by scintillation counting method; type: cell-based
Translocator protein [5] = target: T1, Translocator protein; test: Displacement of [3H]PK11195 from wild-type human TSPO expressed in HEK293 cells after 90 mins by scintillation counting method; type: cell-based
[6] = test system: Translocator protein (Homo sapiens), P30536 [UNDEFINED MUTATION]; test: Potency index, ratio of PK11195 Ki to compound Ki for human TSPO A147T mutant expressed in HEK293 cell membranes; type: cell-based
Homo sapiens [7] = species: Homo sapiens; test: Selectivity ratio of ki for human TSPO A147T mutant expressed in HEK293 cells to ki for human TSPO expressed in HEK293 cells; type: cell-based
Translocator protein [8] = target: T1, Translocator protein; test: Binding affinity to wild-type human TSPO expressed in HEK293 cells assessed as inhibition of cell proliferation at 100 uM incubated for 48 hrs by Brdu incorporation-based ELISA relative to control
Procedure, shortened: (§1)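 Stably transfected WT or A147T TSPO HEK293 cells, 8.75 x 10^3/well on poly-L-lysine-coated plates for 24 h, then 100 µM ligand for 48 h. BrdU added 4 h at 37 °C, BrdU incorporation ELISA stopped with 1 M sulfuric acid, absorbance 450 nm; normalised to vehicle-treated controls; n ≥ 3; two-way ANOVA with Dunnett's test.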

[9] = test system: Translocator protein (Homo sapiens), P30536 [UNDEFINED MUTATION]; test: Binding affinity to human TSPO A147T mutant expressed in HEK293 cells assessed as inhibition of cell proliferation at 100 uM incubated for 48 hrs by Brdu incorporation-based ELISA relative to control; procedure, shortened: as §1
Translocator protein [10] = target: T1, Translocator protein; test: Potency index, ratio of PK11195 Ki to compound Ki for wild-type human TSPO expressed in HEK293 cell membranes; type: cell-based
[11] = test system: Translocator protein (Homo sapiens), P30536 [UNDEFINED MUTATION]; test: Binding affinity to human TSPO A147T mutant expressed in HEK293 cells assessed as inhibition of cell viability at 100 uM incubated for 48 hrs by CellTiter Blue assay relative to control; type: cell-based
Procedure, shortened: (§2)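 Stably transfected WT or A147T TSPO HEK293 cells, 8.75 x 10^3/well on poly-L-lysine (100 µg/mL) plates for 24 h, then 100 µM ligand for 48 h. CellTiter Blue (resazurin) added for 4 h at 37 °C; fluorescence 530 ex/590 em; normalised to vehicle-treated cells; three independent experiments; two-way ANOVA with Dunnett's test.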

Translocator protein [12] = target: T1, Translocator protein; test: Binding affinity to wild-type human TSPO expressed in HEK293 cells assessed as inhibition of cell viability at 100 uM incubated for 48 hrs by CellTiter Blue assay relative to control; type: cell-based; procedure, shortened: as §2
Translocator protein [13] = target: T1, Translocator protein; test: Positive allosteric modulation of wild-type human TSPO expressed in HEK293 cells assessed as potentiation of PK11195-induced reduction in cell proliferation at 100 uM after 48 hrs by Brdu incorporation-based ELISA
Procedure, shortened: (§3)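 WT or A147T TSPO HEK293 cells (8.75 x 10^3/well, poly-L-lysine plates, 24 h) co-treated with 100 µM PK 11195 plus 100 µM ligand for 48 h; proliferation by BrdU ELISA (4 h BrdU labelling, 450 nm read); compared with PK 11195 alone; n ≥ 3; two-way ANOVA with Dunnett's test.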

[14] = test system: Translocator protein (Homo sapiens), P30536 [UNDEFINED MUTATION]; test: Positive allosteric modulation of human TSPO A147T mutant expressed in HEK293 cells assessed as potentiation of PK11195-induced reduction in cell proliferation at 100 uM after 48 hrs by Brdu incorporation-based ELISA; procedure, shortened: as §3

Chain of Translocator protein (Rattus norvegicus) (P16257 whole entry, looked up): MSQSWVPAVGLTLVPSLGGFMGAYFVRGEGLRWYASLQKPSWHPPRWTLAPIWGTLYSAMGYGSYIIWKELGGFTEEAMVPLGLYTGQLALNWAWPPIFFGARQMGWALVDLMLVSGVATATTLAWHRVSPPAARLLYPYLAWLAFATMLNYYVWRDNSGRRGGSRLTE
T1 sequence (P30536 whole entry): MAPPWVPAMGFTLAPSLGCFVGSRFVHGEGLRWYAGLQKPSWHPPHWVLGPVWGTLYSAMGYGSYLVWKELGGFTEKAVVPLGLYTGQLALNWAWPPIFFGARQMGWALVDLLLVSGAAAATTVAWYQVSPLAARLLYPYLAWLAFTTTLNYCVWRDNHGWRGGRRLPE
Chain of Translocator protein (Homo sapiens), P30536 [UNDEFINED MUTATION] (P30536 whole entry, looked up, stated change not applied): as the sequence (P30536 whole entry) above

| SMILES | Ki (Translocator protein [1]) [nM] | Ratio Ki (Homo sapiens [2]) | inhibition [11] | inhibition (Translocator protein [12]) | further results |
| --- | --- | --- | --- | --- | --- |
| COc1cccc(CN(C)C(=O)Cn2c3ccccc3c3cc(-c4ccc(Cl)cc4)ccc32)c1 | 3550 | 0.5 | – | – | – |
| COc1ccc(-c2ccc3c(c2)c2ccccc2n3CC(=O)N(C)Cc2cccc(OC)c2)cc1 | 6.6 | 3.8 | inactive | inactive | Activity [3]: inactive; Ki (Translocator protein [4]): 23.2 nM; Ki (Translocator protein [5]): 3.2 nM; Ratio Ki [6]: 1.1; Ratio Ki (Homo sapiens [7]): 7.3; inhibition (Translocator protein [8]): inactive; inhibition [9]: inactive; Ratio Ki (Translocator protein [10]): 3.4 |
| CCN(Cc1ccc(OC)cc1)C(=O)Cn1c2ccccc2c2ccccc21 | 4740 | > 2.1 | – | – | – |
| CCN(Cc1ccccn1)C(=O)Cn1c2ccccc2c2ccccc21 | > 10000 | – | – | – | – |
| CCN(Cc1ccccc1NC(C)=O)C(=O)Cn1c2ccccc2c2ccccc21 | 243 | > 41.2 | – | – | – |
| CCN(Cc1ccccc1C(F)(F)F)C(=O)Cn1c2ccccc2c2ccccc21 | > 10000 | – | – | – | – |
| COc1cccc(CN(C)C(=O)Cn2c3ccccc3c3cc(-c4ccccc4)ccc32)c1 | 231 | 0.9 | inactive | inactive | Activity (Translocator protein [13]): Active; inhibition (Translocator protein [8]): inactive; inhibition [9]: inactive; Activity [14]: Active |
| CC[C@@H](C)N(C)C(=O)c1cc2ccccc2c(-c2ccccc2Cl)n1 | – | – | 68% | 65% | Activity [3]: Active; inhibition (Translocator protein [8]): 83%; inhibition [9]: 81% |
| CCN(Cc1cccc(OC)c1)C(=O)Cn1c2ccccc2c2ccccc21 | 96.1 | 1 | inactive | inactive | Activity [3]: inactive; Ki (Translocator protein [4]): 277 nM; Ki (Translocator protein [5]): 217 nM; Ratio Ki (Homo sapiens [7]): 1.2; inhibition (Translocator protein [8]): inactive; inhibition [9]: inactive |
| CCN(Cc1cccnc1)C(=O)Cn1c2ccccc2c2ccccc21 | > 10000 | – | – | – | – |
| CCN(CC)C(=O)Cn1c2ccccc2c2ccccc21 | – | 5.9 | – | – | – |
| COc1cccc(CN(C)C(=O)Cn2c3ccccc3c3cc(-c4cccc(Cl)c4)ccc32)c1 | 201 | 3.2 | – | – | – |
| COc1cccc(CN(C)C(=O)Cn2c3ccccc3c3cc(Br)ccc32)c1 | > 10000 | – | – | – | – |
| COc1cccc(CN(C)C(=O)Cn2c3ccccc3c3cc(-c4ccccc4Cl)ccc32)c1 | 231 | 0.9 | inactive | inactive | – |
| CCN(Cc1ccncc1)C(=O)Cn1c2ccccc2c2ccccc21 | > 10000 | – | – | – | – |
| CCN(Cc1cccc(OC)c1)C(=O)Cn1c2ccccc2c2cc(-c3ccc(OC)cc3)ccc21 | 447 | 0.8 | – | – | – |
| CCN(Cc1cccc(OC)c1)C(=O)Cn1c2ccccc2c2cc(-c3ccccc3)ccc21 | 385 | 1.1 | inactive | inactive | inhibition (Translocator protein [8]): inactive; inhibition [9]: Active |
| CCN(Cc1cccc(C(F)(F)F)c1)C(=O)Cn1c2ccccc2c2ccccc21 | > 10000 | – | – | – | – |
| CCN(Cc1ccccc1)C(=O)Cn1c2ccccc2c2ccccc21 | 70 | 4.5 | inactive | inactive | inhibition (Translocator protein [8]): inactive; inhibition [9]: inactive |
| CCN(Cc1ccc(C(F)(F)F)cc1)C(=O)Cn1c2ccccc2c2ccccc21 | > 10000 | – | – | – | – |
| CCN(Cc1ccc(NC(C)=O)cc1)C(=O)Cn1c2ccccc2c2ccccc21 | > 10000 | – | – | – | – |
| CCN(Cc1cccc(NC(C)=O)c1)C(=O)Cn1c2ccccc2c2ccccc21 | > 10000 | – | – | – | – |
| CN(Cc1ccccc1)C(=O)Cn1c2ccccc2c2ccccc21 | 53 | 2.5 | inactive | inactive | inhibition (Translocator protein [8]): inactive; inhibition [9]: inactive |
| CCN(Cc1ccccc1OC)C(=O)Cn1c2ccccc2c2ccccc21 | 1530 | 1 | – | – | – |
| O=C(Cn1c2ccccc2c2ccccc21)NCc1ccccc1 | > 10000 | – | – | – | – |
| CCN(Cc1ccccc1F)C(=O)Cn1c2ccccc2c2ccccc21 | 184 | 17 | – | – | – |
| CCN(Cc1cccc(OC)c1)C(=O)Cn1c2ccccc2c2cc(Br)ccc21 | 469 | 1 | inactive | inactive | inhibition (Translocator protein [8]): inactive; inhibition [9]: inactive |
| CCN(Cc1cccc(F)c1)C(=O)Cn1c2ccccc2c2ccccc21 | 563 | > 17.8 | – | – | – |
| CN(C)C(=O)Cn1c2ccccc2c2ccccc21 | > 10000 | – | – | – | – |
| CCN(Cc1ccc(F)cc1)C(=O)Cn1c2ccccc2c2ccccc21 | 694 | > 14.4 | – | – | – |
